Values joined by “and” are separate entries in the source; they are usually repeats but may differ in a detail not shown here. Identical values can stand only once.
What was measured:
Cavia porcellus [1] = test: Evaluated in normal, fasted guinea pig for the percentage reduction in blood glucose level as compared to pretreatment blood glucose values at a dose of 100 mg of free base / kg body weight administered orally
[2] = Lethal dose required to produce 50% lethality in male and female carworth farms CF-1 strain mice weighing 16-25 g administered intraperitoneally; format: toxicity, organism-based; conditions: both, CF-1, mouse, in vivo, ip
Summary of the method: (§1)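 Four mice per dose level. Drug dissolved in distilled water and suspended in 0.5% carboxymethylcellulose or 0.5% gelatin, with pH adjusted by 1 N HCl or 1 N NaOH where the drug tolerated it. Doses logarithmically spaced, given orally or intraperitoneally. Mice observed 7 days after dosing. LD50 derived by the Bliss method, expressed in mg/kg.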

Monkey [3] = test: Evaluated in normal, fasted monkey for the percentage reduction in blood glucose level as compared to pretreatment blood glucose values at a dose of 50 mg of free base / kg body weight administered orally; format: functional, Cercopithecidae
Summary of the method: (§2)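 Male and female rhesus monkeys (2–3 kg) were food-deprived, with water, for 18 h. Pretreatment blood was taken from the popliteal vein. Dosing was oral by stomach tube, with repeat sampling 5 h post-dose. Results are percent reduction in blood glucose relative to pretreatment values.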

Rattus norvegicus [4] = test: Evaluated in glucose-primed, fasted rat for the percentage reduction in blood glucose level as compared to control groups at a dose of 50 mg of free base / kg body weight administered orally; format: functional
Summary of the method: (§3)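 Male Sprague–Dawley rats, 140–150 g, groups of six, fasted 16 h. Each rat got 100 mg glucose s.c. in 0.5 mL isotonic NaCl, then the test agent at once orally as an aqueous carboxymethylcellulose suspension (0.5 mL); controls got vehicle. At 2 h, under light ether, blood was taken by cardiac puncture. Glucose was read by Autoanalyzer (Hoffman method). Values are percent difference from vehicle controls.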

Rattus norvegicus [5] = test: Evaluated in glucose-primed, fasted rat for the percentage reduction in blood glucose level as compared to control groups at a dose of 150 mg of free base / kg body weight administered orally; format: functional
Summary of the method: as §3

Rattus norvegicus [6] = test: Evaluated in alloxanized, diabetic rat for the percentage reduction in blood glucose level as compared to pretreatment blood glucose values at a dose of 150 mg of free base / kg body weight administered orally; format: functional
Summary of the method: (§4)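 Three days later, rats positive for urine glucose (reagent strip) formed groups of six. Tail-vein blood was taken before oral dosing and again at 5 h. Percent reduction is versus pretreatment glucose.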

Rattus norvegicus [7] = test: Evaluated in glucose-primed, fasted rat for the percentage reduction in blood glucose level as compared to control groups at a dose of 100 mg of free base / kg body weight administered orally; format: functional
Summary of the method: as §3

Rattus norvegicus [8] = test: Evaluated in alloxanized, diabetic rat for the percentage reduction in blood glucose level as compared to pretreatment blood glucose values at a dose of 100 mg of free base / kg body weight administered orally; format: functional
Summary of the method: as §4

Monkey [9] = test: Evaluated in normal, fasted monkey for the percentage reduction in blood glucose level as compared to pretreatment blood glucose values at a dose of 60 mg of free base / kg body weight administered orally; format: functional, Cercopithecidae
Summary of the method: as §2

Monkey [10] = test: Evaluated in normal, fasted monkey for the percentage reduction in blood glucose level as compared to pretreatment blood glucose values at a dose of 25 mg of free base / kg body weight administered orally; format: functional, Cercopithecidae
Summary of the method: as §2

Rattus norvegicus [11] = test: Blood sugar lowering (hypoglycemic activity) in the glucose-primed rat at a dose of 100 mg/kg; Decrease in blood sugar level.; format: functional
Summary of the method: as §3

[12] = (§5) Lethal dose required to produce 50% lethality in male and female carworth farms CF-1 strain mice weighing 16-25 g administered orally; format: toxicity, organism-based; conditions: both, CF-1, mouse, in vivo, po
Summary of the method: as §1

Rattus norvegicus [13] = test: Evaluated in glucose primed, adrenalectomized rat for the percentage reduction in blood glucose level as compared to pretreatment blood glucose values at a dose of 25 mg of free base / kg body weight administered orally; format: functional
Summary of the method: (§6)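 Male Sprague–Dawley rats were adrenalectomized 7 days before testing, fasted 16 h, and given 100 mg glucose s.c. per rat. Drug was given orally at once; controls received an equal volume of saline. Blood was taken by cardiac puncture after 2 h. Percent reduction in blood glucose is versus pretreatment values.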

Rattus norvegicus [14] = test: Compound was evaluated for the blood sugar lowering (hypoglycemic activity) in the glucose-primed rat at a dose of 100 mg/kg; Increase in blood sugar level.; format: functional
Summary of the method: as §3

[15] = Dose that produces lethality in 50% (LD50) of male and female carworth farms CF-1 strain mice weighing 16-25 g oral (po) route of administration; format: ADME, organism-based; conditions: both, CF-1, mouse, in vivo
Summary of the method: as §1

[16] = Lethality in 50% (LD50) of male and female CF-1 strain mice weighing 16-25g, intraperitoneal administration; format: ADME, organism-based; conditions: both, CF-1, mouse, in vivo, ip
Summary of the method: as §1

Rattus norvegicus [17] = test: Evaluated in glucose-primed, fasted rat for the percentage reduction in blood glucose level as compared to control groups at a dose of 10 mg of free base / kg body weight administered orally; format: functional
Summary of the method: as §3

[18] = as §5; conditions: both, CF-1, rat, in vivo, po
Rattus norvegicus [19] = test: Evaluated in alloxanized, diabetic rat for the percentage reduction in blood glucose level as compared to pretreatment blood glucose values at a dose of 200 mg of free base / kg body weight administered orally; format: functional
Summary of the method: as §4

Cavia porcellus [20] = test: Evaluated in normal, fasted guinea pig for the percentage reduction in blood glucose level as compared to pretreatment blood glucose values at a dose of 100 mg of free base / kg body weight administered orally; format: functional
Summary of the method: (§7)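 Male and female Hartley guinea pigs, 450–500 g, were food-deprived (water allowed) 18 h and split by sex into groups of four. A zero-time blood sample was taken by cardiac puncture, then drug was given, and blood was drawn again 5 h later. Percent reduction in blood glucose is relative to pretreatment values.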

Rattus norvegicus [21] = test: Evaluated in glucose-primed, fasted rat for the percentage reduction in blood glucose level as compared to control groups at a dose of 25 mg of free base / kg body weight administered orally; format: functional
Summary of the method: as §3

Monkey [22] = test: Evaluated in normal, fasted monkey for the percentage reduction in blood glucose level as compared to pretreatment blood glucose values at a dose of 70 mg of free base / kg body weight administered orally; format: functional, Cercopithecidae
Summary of the method: as §2

Rattus norvegicus [23] = test: Compound was evaluated for the blood sugar lowering (hypoglycemic activity ) in the glucose-primed rat at a dose of 50 mg of base/kg; format: functional
Summary of the method: as §3

Rattus norvegicus [24] = test: Evaluated in glucose-primed, fasted rat for the percentage reduction in blood glucose level after 2 hr as compared to control groups at a dose of 500 mg of free base / kg body weight administered orally; format: functional
Summary of the method: as §3

Cavia porcellus [25] = test: Evaluated in normal, fasted guinea pig for the percentage reduction in blood glucose level after 5 hr as compared to pretreatment blood glucose values at a dose of 125 mg of free base / kg body weight administered orally; format: functional
Summary of the method: as §7

Monkey [26] = test: Evaluated in normal, fasted monkey for the percentage reduction in blood glucose level after 5 hr as compared to pretreatment blood glucose values at a dose of 20 mg of free base / kg body weight administered orally; format: functional, Cercopithecidae
Summary of the method: as §2

Rattus norvegicus [27] = test: Evaluated in glucose-primed, fasted rat for the percentage reduction in blood glucose level after 2 hr as compared to control groups at a dose of 10 mg of free base / kg body weight administered orally; format: functional
Summary of the method: as §3

Monkey [28] = test: Evaluated in normal, fasted monkey for the percentage reduction in blood glucose level after 5 hr as compared to pretreatment blood glucose values at a dose of 40 mg of free base / kg body weight administered orally; format: functional, Cercopithecidae
Summary of the method: as §2

Rattus norvegicus [29] = test: Evaluated in glucose primed, adrenalectomized rat for the percentage reduction in blood glucose level after 2 hr as compared to pretreatment blood glucose values at a dose of 10 mg of free base / kg body weight administered orally; format: functional
Summary of the method: as §6

Rattus norvegicus [30] = test: Evaluated in glucose-primed, fasted rat for the percentage reduction in blood glucose level after 2 h as compared to control groups at a dose of 25 mg of free base / kg body weight administered orally; format: functional
Summary of the method: as §3

Cavia porcellus [31] = test: Evaluated in normal, fasted guinea pig for the percentage reduction in blood glucose level after 5 hr as compared to pretreatment blood glucose values at a dose of 150 mg of free base / kg body weight administered orally; format: functional
Summary of the method: as §7

Rattus norvegicus [32] = test: Evaluated in glucose primed, adrenalectomized rat for the percentage reduction in blood glucose level after 2 hr as compared to pretreatment blood glucose values at a dose of 20 mg of free base / kg body weight administered orally; format: functional
Summary of the method: as §6

Cavia porcellus [33] = test: Evaluated in normal, fasted guinea pig for the percentage reduction in blood glucose level after 5 hr as compared to pretreatment blood glucose values at a dose of 100 mg of free base / kg body weight administered orally; format: functional
Summary of the method: as §7

Rattus norvegicus [34] = test: Evaluated in glucose-primed, fasted rat for the percentage reduction in blood glucose level after 2 hr as compared to control groups at a dose of 250 mg of free base / kg body weight administered orally; format: functional
Summary of the method: as §3

Cavia porcellus [35] = test: Evaluated in normal, fasted guinea pig for the percentage reduction in blood glucose level after 5 hr as compared to pretreatment blood glucose values at a dose of 160 mg of free base / kg body weight administered orally; format: functional
Summary of the method: as §7

Structure (SMILES): Br.CC(C)N(CCOc1ccc(N/C(=N\c2ccccc2)c2ccccc2)cc1)C(C)C
- Reduction (Cavia porcellus [1]): 10.6%
- LD50 [2]: 273 mg/kg
- Reduction (Monkey [3]): 31.9%
- Reduction (Rattus norvegicus [4]): 12.9%
- Reduction (Rattus norvegicus [5]): 32%
- Reduction (Rattus norvegicus [6]): 37.3%
- Reduction (Rattus norvegicus [7]): 31.2%
- Reduction (Rattus norvegicus [8]): 16.5%
- Reduction (Monkey [9]): 45%
- Reduction (Monkey [10]): 0%
- Change (Rattus norvegicus [11]): 31.2%
- LD50 [12]: 900 mg/kg
- Reduction (Rattus norvegicus [13]): 33.4%

Structure (SMILES): Br.c1ccc(/N=C(\Nc2ccc(OCCN3CCCC3)cc2)c2ccccc2)cc1
- Change (Rattus norvegicus [14]): 35%
- LD50 [15]: 500 mg/kg
- LD50 [16]: 117 mg/kg

Structure (SMILES): Br.CC(C)N(CCCOc1ccc(N/C(=N\c2ccccc2)c2ccccc2)cc1)C(C)C
- Reduction (Rattus norvegicus [17]): 10.9%
- LD50 [18]: 347 mg/kg
- LD50 [2]: 140 mg/kg
- Reduction (Monkey [3]): 26.5%
- Reduction (Rattus norvegicus [4]): 32.2%
- Reduction (Rattus norvegicus [19]): 21.5%
- Reduction (Cavia porcellus [20]): 33.5% and 20%
- Reduction (Rattus norvegicus [21]): 21.2%
- Reduction (Rattus norvegicus [8]): 15%
- Reduction (Monkey [9]): 32.3%
- Reduction (Monkey [10]): 0%
- Reduction (Monkey [22]): 39%
- Change (Rattus norvegicus [23]): 32.2%
- Reduction (Rattus norvegicus [13]): 30.6%

Structure (SMILES): Cc1ccc(S(=O)(=O)NC(=O)NN2CCCCCC2)cc1 [TOLAZAMIDE]
- Reduction (Rattus norvegicus [24]): 51.1%
- Reduction (Cavia porcellus [25]): 26.7%
- Reduction (Monkey [26]): 11%
- Reduction (Rattus norvegicus [27]): 28.1%
- Reduction (Monkey [28]): 26.7%
- Reduction (Rattus norvegicus [29]): 75.8%
- Reduction (Rattus norvegicus [30]): 50%
- Reduction (Cavia porcellus [31]): 30.4%
- Reduction (Rattus norvegicus [32]): 85.6%
- Reduction (Cavia porcellus [33]): 33.5%
- Reduction (Rattus norvegicus [34]): 42.9%
- Reduction (Rattus norvegicus [8]): 0%
- Reduction (Cavia porcellus [35]): 25%

— ChEMBL document CHEMBL1122033, “Chemistry and hypoglycemic activity of N-[[(Dialkylamino)alkoxy]phenyl]benzamidines” (J Med Chem, 1982)
